Holding throughout (type): functional
Holding throughout (settings): read-out: GI

For assay [1], the system named is Fusarium oxysporum. The assay is described as follows: Fungicidal activity against Fusarium oxysporum assessed as mycelium growth inhibition at 10 ug/mL by mycelium growth rate method. Put shortly: (§1)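 In vitro mycelium growth rate method, with fenpiclonil as control. Compounds were tested at 50, 20 and 10 μg mL-1. Mycelial diameters were measured once the mycelia had grown completely. Inhibition (%) = (D1 − D2)/D1 × 100, where D1 is the mean mycelial diameter in the blank and D2 is the mean diameter with compound.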

For assay [2], the system named is Mycosphaerella arachidis. As to the kind of experiment: Fungicidal activity against Mycosphaerella arachidis assessed as mycelium growth inhibition at 20 ug/mL by mycelium growth rate method. Summed up:
as §1

The test system of assay [3] is Alternaria solani. The assay is described as follows: Fungicidal activity against Alternaria solani assessed as mycelium growth inhibition at 20 ug/mL by mycelium growth rate method. Put shortly:
as §1

Assay [4] deals with Fusarium graminearum. As to the kind of experiment: Fungicidal activity against Fusarium graminearum assessed as mycelium growth inhibition at 50 ug/mL by mycelium growth rate method. Summed up:
as §1

Assay [5] relates to Botryosphaeria berengeriana. As to the kind of experiment: Fungicidal activity against Botryosphaeria berengeriana assessed as mycelium growth inhibition at 50 ug/mL by mycelium growth rate method. Summed up:
as §1

Assay [6] has as its system Fusarium oxysporum. As to the kind of experiment: Fungicidal activity against Fusarium oxysporum assessed as mycelium growth inhibition at 50 ug/mL by mycelium growth rate method. Put shortly: as §1
For assay [7], the system named is Fusarium graminearum. As to the kind of experiment: Fungicidal activity against Fusarium graminearum assessed as mycelium growth inhibition at 10 ug/mL by mycelium growth rate method. Put shortly:
as §1

The test system of assay [8] is Alternaria solani. The assay is described as follows: Fungicidal activity against Alternaria solani assessed as mycelium growth inhibition at 10 ug/mL by mycelium growth rate method. Summed up:
as §1

Assay [9] has as its system Botryosphaeria berengeriana. As to the kind of experiment: Fungicidal activity against Botryosphaeria berengeriana assessed as mycelium growth inhibition at 20 ug/mL by mycelium growth rate method. Put shortly: as §1
Assay [10] concerns Botryosphaeria berengeriana. The assay is described as follows: Fungicidal activity against Botryosphaeria berengeriana assessed as mycelium growth inhibition at 10 ug/mL by mycelium growth rate method. Summed up:
as §1

Assay [11] deals with Mycosphaerella arachidis. The assay is described as follows: Fungicidal activity against Mycosphaerella arachidis assessed as mycelium growth inhibition at 50 ug/mL by mycelium growth rate method. Put shortly: as §1
Assay [12] relates to Alternaria solani. As to the kind of experiment: Fungicidal activity against Alternaria solani assessed as mycelium growth inhibition at 50 ug/mL by mycelium growth rate method. Summed up: as §1
The test system of assay [13] is Fusarium graminearum. As to the kind of experiment: Fungicidal activity against Fusarium graminearum assessed as mycelium growth inhibition at 20 ug/mL by mycelium growth rate method. Summed up:
as §1

Assay [14] deals with Mycosphaerella arachidis. The assay is described as follows: Fungicidal activity against Mycosphaerella arachidis assessed as mycelium growth inhibition at 10 ug/mL by mycelium growth rate method. Put shortly: as §1
For assay [15], the system named is Fusarium oxysporum. As to the kind of experiment: Fungicidal activity against Fusarium oxysporum assessed as mycelium growth inhibition at 20 ug/mL by mycelium growth rate method. Summed up: as §1

We go through eleven molecules from ChEMBL document CHEMBL3045952, “Design, synthesis, and fungicidal activity of novel analogues of pyrrolnitrin” (J Agric Food Chem, 2009).

Each structure is given as a SMILES string.

Take `O=[N+]([O-])c1cc(-c2ccc(Cl)cc2[N+](=O)[O-])cs1`: the inhibition of growth at 10 µg/mL (in the assay on Fusarium oxysporum [1]; in the assay on Fusarium graminearum [7]; in the assay with Alternaria solani [8]; in assay [10]; in the assay with Mycosphaerella arachidis [14]) was 0% in each case. In addition, the inhibition of growth at 20 µg/mL (in the assay on Mycosphaerella arachidis [2]; in the assay with Alternaria solani [3]; in [9]; in the assay on Fusarium graminearum [13]; in the assay with Fusarium oxysporum [15]) was 0% in each case. Moreover, the inhibition of growth at 50 µg/mL is 4% in the assay on Fusarium graminearum [4]; 2% in [5]; 17% in the assay on Fusarium oxysporum [6]; 2% with Mycosphaerella arachidis [11]; 19% in the assay on Alternaria solani [12].

As for `O=[N+]([O-])c1cc(-c2c(Cl)cc(Cl)cc2[N+](=O)[O-])cs1`, the inhibition of growth at 10 µg/mL turned out to be 21% in the assay with Fusarium oxysporum [1]; 8% with Fusarium graminearum [7]; 25% with Alternaria solani [8]; 10% in assay [10]; 5% in the assay with Mycosphaerella arachidis [14]. Besides, the inhibition of growth at 20 µg/mL amounted to 16% with Mycosphaerella arachidis [2]; 32% in the assay with Alternaria solani [3]; 17% in [9]; 16% with Fusarium graminearum [13]; 32% in the assay with Fusarium oxysporum [15]. Further, the inhibition of growth at 50 µg/mL was determined as 24% in the assay on Fusarium graminearum [4]; 25% in assay [5]; 39% in the assay on Fusarium oxysporum [6]; 27% in the assay on Mycosphaerella arachidis [11]; 41% in the assay with Alternaria solani [12].

For `O=[N+]([O-])c1cc(-c2cc(Cl)c(F)cc2[N+](=O)[O-])cs1`, the inhibition of growth at 10 µg/mL (with Fusarium oxysporum [1]; in the assay on Fusarium graminearum [7]; in the assay with Alternaria solani [8]; in assay [10]; in the assay on Mycosphaerella arachidis [14]) was 0% throughout. Further, the inhibition of growth at 20 µg/mL came out at 11% in the assay with Mycosphaerella arachidis [2]; 16% in the assay with Alternaria solani [3]; 2% in assay [9]; 0% in the assay with Fusarium graminearum [13]; 7% in the assay with Fusarium oxysporum [15]. Moreover, the inhibition of growth at 50 µg/mL came out at 0% in the assay on Fusarium graminearum [4]; 14% in [5]; 10% in the assay on Fusarium oxysporum [6]; 16% with Mycosphaerella arachidis [11]; 25% with Alternaria solani [12].

Take `O=[N+]([O-])c1cc(-c2c(Cl)cc(Cl)c(Cl)c2[N+](=O)[O-])cs1`: the inhibition of growth at 10 µg/mL was found to be 0% in the assay with Fusarium oxysporum [1]; 0% in the assay with Fusarium graminearum [7]; 17% in the assay on Alternaria solani [8]; 0% in assay [10]; 5% in the assay on Mycosphaerella arachidis [14]. Moreover, the inhibition of growth at 20 µg/mL in the assay on Mycosphaerella arachidis [2] was found to be 20%; in the assay with Alternaria solani [3], 26%; in [9], 10%; in the assay with Fusarium graminearum [13], 0%; in the assay with Fusarium oxysporum [15] it was 0%. Further, the inhibition of growth at 50 µg/mL was 0% in the assay on Fusarium graminearum [4]; 24% in assay [5]; 4% with Fusarium oxysporum [6]; 35% in the assay with Mycosphaerella arachidis [11]; 34% in the assay on Alternaria solani [12].

As for `O=[N+]([O-])c1ccccc1-c1ccsc1[N+](=O)[O-]`, the inhibition of growth at 10 µg/mL in the assay on Fusarium oxysporum [1] was 0%; in the assay with Fusarium graminearum [7], 6%; in the assay with Alternaria solani [8], 9%; in assay [10], 0%; in the assay on Mycosphaerella arachidis [14], 8%. The inhibition of growth at 20 µg/mL is 16% in the assay on Mycosphaerella arachidis [2]; 16% in the assay on Alternaria solani [3]; 25% in assay [9]; 14% with Fusarium graminearum [13]; 13% with Fusarium oxysporum [15]. For the same molecule, the inhibition of growth at 50 µg/mL turned out to be 23% in the assay on Fusarium graminearum [4]; 30% in [5]; 22% in the assay with Fusarium oxysporum [6]; 25% in the assay with Mycosphaerella arachidis [11]; 25% in the assay on Alternaria solani [12].

For `O=[N+]([O-])c1cc(F)ccc1-c1ccsc1[N+](=O)[O-]`, the inhibition of growth at 10 µg/mL is 0% in the assay on Fusarium oxysporum [1]; 0% with Fusarium graminearum [7]; 9% with Alternaria solani [8]; 0% in assay [10]; 0% in the assay with Mycosphaerella arachidis [14]. In addition, the inhibition of growth at 20 µg/mL in the assay with Mycosphaerella arachidis [2] is 0%; with Alternaria solani [3] it was 25%; in [9], 4%; with Fusarium graminearum [13], 0%; with Fusarium oxysporum [15], 7%. Besides, the inhibition of growth at 50 µg/mL was determined as 0% in the assay with Fusarium graminearum [4]; 14% in assay [5]; 17% in the assay on Fusarium oxysporum [6]; 16% in the assay on Mycosphaerella arachidis [11]; 48% in the assay on Alternaria solani [12].

For the molecule `O=[N+]([O-])c1ccc(F)cc1-c1ccsc1[N+](=O)[O-]`, the inhibition of growth at 10 µg/mL (in the assay with Fusarium oxysporum [1]; with Fusarium graminearum [7]; in the assay with Alternaria solani [8]; in [10]; in the assay with Mycosphaerella arachidis [14]) was 0% in each case. Further, the inhibition of growth at 20 µg/mL with Mycosphaerella arachidis [2] was 0%; in the assay with Alternaria solani [3], 16%; in assay [9] it was 0%; in the assay with Fusarium graminearum [13] it was 0%; with Fusarium oxysporum [15] it was 0%. Besides, the inhibition of growth at 50 µg/mL in the assay with Fusarium graminearum [4] was 0%; in assay [5], 10%; in the assay with Fusarium oxysporum [6] it was 21%; in the assay on Mycosphaerella arachidis [11], 11%; in the assay with Alternaria solani [12], 29%.

On to `O=[N+]([O-])c1cc(Cl)ccc1-c1ccsc1[N+](=O)[O-]`, for which the inhibition of growth at 10 µg/mL (in the assay on Fusarium oxysporum [1]; with Fusarium graminearum [7]; in the assay with Alternaria solani [8]; in assay [10]; in the assay on Mycosphaerella arachidis [14]) was 0% each time. The inhibition of growth at 20 µg/mL came to 0% in the assay on Mycosphaerella arachidis [2]; 0% in the assay with Alternaria solani [3]; 10% in [9]; 0% in the assay on Fusarium graminearum [13]; 0% in the assay on Fusarium oxysporum [15]. The inhibition of growth at 50 µg/mL in the assay with Fusarium graminearum [4] was 0%; in assay [5], 25%; with Fusarium oxysporum [6], 17%; with Mycosphaerella arachidis [11] it was 0%; in the assay on Alternaria solani [12], 9%.

Consider `O=[N+]([O-])c1cc(Cl)cc(Cl)c1-c1ccsc1[N+](=O)[O-]`, for which the inhibition of growth at 10 µg/mL in the assay with Fusarium oxysporum [1] was 10%; in the assay with Fusarium graminearum [7], 0%; in the assay on Alternaria solani [8], 16%; in assay [10] it was 2%; in the assay on Mycosphaerella arachidis [14] it was 0%. Moreover, the inhibition of growth at 20 µg/mL stood at 11% in the assay with Mycosphaerella arachidis [2]; 32% in the assay on Alternaria solani [3]; 17% in [9]; 0% in the assay with Fusarium graminearum [13]; 14% with Fusarium oxysporum [15]. In addition, the inhibition of growth at 50 µg/mL was determined as 0% in the assay with Fusarium graminearum [4]; 27% in assay [5]; 28% in the assay with Fusarium oxysporum [6]; 27% in the assay on Mycosphaerella arachidis [11]; 38% in the assay on Alternaria solani [12].

For the molecule `O=[N+]([O-])c1cc(F)c(Cl)cc1-c1ccsc1[N+](=O)[O-]`, the inhibition of growth at 10 µg/mL in the assay on Fusarium oxysporum [1] came to 14%; in the assay on Fusarium graminearum [7], 0%; with Alternaria solani [8], 48%; in [10], 12%; with Mycosphaerella arachidis [14], 0%. For the same molecule, the inhibition of growth at 20 µg/mL came out at 5% in the assay with Mycosphaerella arachidis [2]; 54% with Alternaria solani [3]; 36% in assay [9]; 4% with Fusarium graminearum [13]; 28% in the assay with Fusarium oxysporum [15]. In addition, the inhibition of growth at 50 µg/mL in the assay on Fusarium graminearum [4] turned out to be 20%; in assay [5] it was 42%; with Fusarium oxysporum [6] it was 39%; with Mycosphaerella arachidis [11], 18%; in the assay on Alternaria solani [12], 61%.

Regarding `O=[N+]([O-])c1sccc1-c1c(Cl)cc(Cl)c(Cl)c1[N+](=O)[O-]`, the inhibition of growth at 10 µg/mL was found to be 0% in the assay with Fusarium oxysporum [1]; 0% in the assay with Fusarium graminearum [7]; 0% in the assay with Alternaria solani [8]; 0% in assay [10]; 5% with Mycosphaerella arachidis [14]. Moreover, the inhibition of growth at 20 µg/mL with Mycosphaerella arachidis [2] amounted to 25%; in the assay with Alternaria solani [3] it was 26%; in [9], 13%; in the assay on Fusarium graminearum [13], 0%; in the assay with Fusarium oxysporum [15] it was 0%. Further, the inhibition of growth at 50 µg/mL turned out to be 0% in the assay on Fusarium graminearum [4]; 40% in assay [5]; 22% in the assay with Fusarium oxysporum [6]; 40% in the assay on Mycosphaerella arachidis [11]; 34% in the assay with Alternaria solani [12].
